Tests used:
[1] = target: Human PDE10A2 (Homo sapiens, UniProt Q9Y233); test: PDE10A fluorescence polarization; assay type: biochemical
[2] = Weight gain in rats; assay type: in vivo; settings: data not shown
[3] = test system: circulating levels of prolactin; test: Circulating prolactin in rats; assay type: in vivo; settings: data not shown
[4] = test system: MK-801-induced locomotor activity in rats; test: MK-801-induced psychomotor; assay type: in vivo; settings: MK-801 model, striatal occupancy derived from plasma exposures
[5] = target: Iks (Homo sapiens, UniProt P51787); test: Ion channel profile, Iks; assay type: cell-based
[6] = test system: other PDE enzyme families (PDE1–PDE11); test: PDE selectivity over the other PDE enzyme families; assay type: biochemical; settings: tables 1 and 2; over other PDEs
[7] = test system: 5-strain Ames test; test: Microbial mutagenesis assay; assay type: cell-based
[8] = target: full length human PDE10A2 (Homo sapiens, UniProt Q9Y233); test: Surface plasmon resonance binding kinetics; settings: SPR
[9] = test system: novel objection recognition in rats; test: Novel objection recognition assay; assay type: in vivo; settings: for novel objection recognition: rats, vs vehicle, p <0.05
In short: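 Rats dosed orally with test compound; donepezil 0.56 mg/kg as reference. Plasma was taken 1 h post dose at the end of the behavioral study (n = 4/group). Striatal PDE10A occupancy was derived from these end-of-study plasma exposures. Significance was tested against vehicle.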

[10] = test system: catalepsy in the rats; test: Catalepsy in rats; assay type: in vivo; settings: compared with atypical antipsychotics, data not shown
[11] = test system: Chinese hamster ovary cells; test: Assay for chromosomal aberrations; assay type: cell-based
[12] = test system: acute episode of schizophrenia; settings: patients experiencing an acute episode of schizophrenia; cited from earlier work
[13] = target: T1, PDE10A (Rattus norvegicus, UniProt Q9QYJ6); test: In vivo PDE10A enzyme occupancy in rat striatum with [3H]MK-8193; design: species or system Wistar–Hannover rats
T1 sequence (Q9QYJ6 1-794): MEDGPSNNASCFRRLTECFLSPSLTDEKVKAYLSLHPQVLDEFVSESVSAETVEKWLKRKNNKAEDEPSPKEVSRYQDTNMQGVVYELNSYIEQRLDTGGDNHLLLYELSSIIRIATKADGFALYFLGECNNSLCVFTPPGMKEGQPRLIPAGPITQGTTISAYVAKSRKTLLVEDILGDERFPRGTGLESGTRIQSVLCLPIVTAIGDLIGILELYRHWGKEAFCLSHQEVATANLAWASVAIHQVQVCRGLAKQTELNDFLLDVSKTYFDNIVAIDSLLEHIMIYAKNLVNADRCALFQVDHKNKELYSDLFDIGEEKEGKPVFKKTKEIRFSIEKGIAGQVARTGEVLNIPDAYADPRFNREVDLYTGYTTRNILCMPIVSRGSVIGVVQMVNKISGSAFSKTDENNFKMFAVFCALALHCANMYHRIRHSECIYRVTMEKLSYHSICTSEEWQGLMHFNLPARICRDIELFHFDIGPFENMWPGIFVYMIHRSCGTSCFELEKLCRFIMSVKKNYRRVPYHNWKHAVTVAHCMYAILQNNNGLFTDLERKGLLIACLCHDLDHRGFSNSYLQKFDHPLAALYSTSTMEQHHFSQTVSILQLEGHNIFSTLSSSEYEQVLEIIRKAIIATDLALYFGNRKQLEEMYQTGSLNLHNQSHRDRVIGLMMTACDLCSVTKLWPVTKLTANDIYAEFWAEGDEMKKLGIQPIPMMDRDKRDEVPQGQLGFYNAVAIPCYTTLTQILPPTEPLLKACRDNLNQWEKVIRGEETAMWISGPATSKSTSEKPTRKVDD

[14] = Passive permeability; assay type: in vitro ADME; settings: not told

Sequence of full length human PDE10A2 (Q9Y233 715-1055): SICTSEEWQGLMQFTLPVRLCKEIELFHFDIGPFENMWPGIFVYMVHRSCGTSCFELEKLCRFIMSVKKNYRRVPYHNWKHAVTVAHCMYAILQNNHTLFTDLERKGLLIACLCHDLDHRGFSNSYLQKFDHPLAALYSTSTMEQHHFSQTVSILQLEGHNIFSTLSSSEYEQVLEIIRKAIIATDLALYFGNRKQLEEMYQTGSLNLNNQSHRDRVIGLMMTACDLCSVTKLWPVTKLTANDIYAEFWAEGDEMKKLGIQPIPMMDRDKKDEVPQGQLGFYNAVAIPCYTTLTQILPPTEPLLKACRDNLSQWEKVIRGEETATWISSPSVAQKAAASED
Sequence of Human PDE10A2 (Q9Y233 267-1055): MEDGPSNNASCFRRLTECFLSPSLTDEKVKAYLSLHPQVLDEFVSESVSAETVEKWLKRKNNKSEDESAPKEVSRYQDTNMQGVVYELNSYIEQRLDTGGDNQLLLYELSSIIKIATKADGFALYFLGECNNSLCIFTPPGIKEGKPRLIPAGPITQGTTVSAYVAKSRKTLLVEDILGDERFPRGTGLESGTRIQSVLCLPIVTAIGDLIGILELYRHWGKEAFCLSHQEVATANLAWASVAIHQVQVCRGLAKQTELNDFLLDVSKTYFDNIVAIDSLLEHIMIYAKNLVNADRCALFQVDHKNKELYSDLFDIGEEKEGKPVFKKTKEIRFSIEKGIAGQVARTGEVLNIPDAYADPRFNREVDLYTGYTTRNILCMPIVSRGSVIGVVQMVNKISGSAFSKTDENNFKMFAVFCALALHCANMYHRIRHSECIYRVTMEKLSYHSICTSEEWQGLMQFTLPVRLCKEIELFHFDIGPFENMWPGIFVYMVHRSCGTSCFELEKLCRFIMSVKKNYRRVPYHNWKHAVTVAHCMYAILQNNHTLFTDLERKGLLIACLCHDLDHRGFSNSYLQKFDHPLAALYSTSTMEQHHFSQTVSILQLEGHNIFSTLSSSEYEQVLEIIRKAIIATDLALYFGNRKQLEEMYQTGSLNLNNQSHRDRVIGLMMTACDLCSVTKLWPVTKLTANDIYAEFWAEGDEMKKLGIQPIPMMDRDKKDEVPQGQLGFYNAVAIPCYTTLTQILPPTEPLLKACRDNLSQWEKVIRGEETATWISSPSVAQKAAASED
Sequence of Iks (P51787 whole entry): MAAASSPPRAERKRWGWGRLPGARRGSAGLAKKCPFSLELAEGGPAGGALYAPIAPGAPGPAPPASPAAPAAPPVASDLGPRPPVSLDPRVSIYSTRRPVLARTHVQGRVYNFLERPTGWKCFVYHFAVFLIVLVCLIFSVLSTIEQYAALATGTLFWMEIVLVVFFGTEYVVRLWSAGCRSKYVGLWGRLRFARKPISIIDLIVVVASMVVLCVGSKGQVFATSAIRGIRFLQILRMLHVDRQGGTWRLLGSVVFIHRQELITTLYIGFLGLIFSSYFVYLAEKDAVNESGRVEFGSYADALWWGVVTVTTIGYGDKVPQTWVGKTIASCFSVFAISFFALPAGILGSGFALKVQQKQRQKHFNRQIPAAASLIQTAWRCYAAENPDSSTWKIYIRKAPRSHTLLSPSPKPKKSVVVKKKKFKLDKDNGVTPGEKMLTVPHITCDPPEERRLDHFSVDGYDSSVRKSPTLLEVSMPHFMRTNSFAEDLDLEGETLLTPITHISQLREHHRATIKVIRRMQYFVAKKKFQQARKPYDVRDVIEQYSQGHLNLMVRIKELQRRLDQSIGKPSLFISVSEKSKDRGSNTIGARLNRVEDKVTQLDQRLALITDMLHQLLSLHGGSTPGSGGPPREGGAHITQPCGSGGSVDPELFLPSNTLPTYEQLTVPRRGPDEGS

## Cc1c(Cl)nc(C2CC2)nc1Cl [Compound 1]
[1]
  LBE (ligand binding efficiency): 0.57

## Cc1ccc([C@H]2C[C@@H]2COc2cc(NCc3nnc(C)s3)nc(C)n2)nc1 [Compound 18, 2-Methyl-N-((5-methyl-1,3,4-thiadiazol-2-yl)methyl)-6-(((1S,2S)-2-(5-methylpyridin-2-yl)cyclopropyl)methoxy)pyrimidin-4-amine]
[2]
  weight gain: reduced weight gain
[3]
  effect on circulating levels of prolactin: lack of effect
[4]
  enzyme occupancy at which efficacy was observed (and above): approximately 25%
[5]
  IC50: > 30 µM
[6]
  PDE selectivity: > 500,000
[7]
  microbial mutagenesis (5-strain Ames test): negative
[8]
  on-rate: ~8.0 × 10^7 M^–1·s^–1
  reversibility of binding: completely reversible
[8]; 25 °C
  in vitro half-life on the enzyme: ~6.7 min
[9]; novel objection recognition, striatal occupancy derived from plasma exposures
  enzyme occupancy at which significant effects were achieved (and above): approximately 29%
[9]; 0.16 and 0.25 mg/kg PO
  novel objection recognition: efficacious
[9]; 0.16 and 0.25 mg/kg PO, listed as MK-8189 (18)
  novel objection recognition: significantly improved recognition
[10]
  therapeutic window between antipsychotic-like effects and catalepsy: larger therapeutic window
[11]
  chromosomal aberrations in Chinese hamster ovary cells: negative
[12]
  antipsychotic efficacy, initial proof of concept: evidence for antipsychotic efficacy
[13]
  EC50: 52 nM
[13]; PO, higher plasma concentrations
  maximal enzyme occupancy in the rat striatum: full enzyme occupancy
[14]
  Papp: 35.4 to 42.6 ×10⁻⁶ cm/s
[1]
  LBE (ligand binding efficiency): 0.54
  LLE (ligand-lipophilicity efficiency): 7.8

## COc1cc2c(cc1OC)C(=O)C(CC1CCN(Cc3ccccc3)CC1)C2 (stereo not shown) [donepezil, reference compound]
[9]; positive control 0.56 mg/kg
  novel objection recognition: significantly improved recognition
